Here are results for 23 molecules from ChEMBL document CHEMBL1142566, “Natural and synthetic 2,2-dimethylpyranocoumarins with antibacterial activity” (2005).

The source made the active and inactive calls. No cut-off for these calls is given here.

Assay type in all cases: functional
One experiment deals with Pseudomonas aeruginosa. Kind of experiment: Antimicrobial activity against Pseudomonas aeruginosa ATCC 27853 after 24 hrs by disk diffusion assay. The essentials: (§1)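 Bauer-Kirby disk diffusion on trypticase Mueller-Hinton agar. Plates were seeded with ATCC reference strains to a final 10⁷ cell/mL. Test compounds were dissolved in DMSO and applied to 6 mm paper disks, with solvent-only disks as negative control. Plates were incubated 24 h at 37 °C. Inhibition zone diameter (mm) was averaged over three experiments and scored <7 (-), 7-10 (+), 11-16 (++), >16 (+++).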
Background: A growth-free zone around the sample is the usual read-out of agar diffusion tests.

The subject of experiment [1] is Staphylococcus epidermidis. Description: Antimicrobial activity against Staphylococcus epidermidis ATCC 12228 after 24 hrs by disk diffusion assay. The essentials:
as §1

The test system of another experiment is Escherichia coli. Description: Antimicrobial activity against Escherichia coli ATCC 25922 after 24 hrs by disk diffusion assay. The essentials:
as §1

The subject of a further experiment is Enterobacter cloacae. Kind of experiment: Antimicrobial activity against Enterobacter cloacae ATCC 13047 after 24 hrs by disk diffusion assay. The method, boiled down: as §1
In another experiment the test system is Klebsiella pneumoniae. Kind of experiment: Antimicrobial activity against Klebsiella pneumoniae ATCC 13883 after 24 hrs by disk diffusion assay. The method, boiled down: as §1
Another experiment relates to Staphylococcus aureus. Kind of experiment: Antimicrobial activity against Staphylococcus aureus ATCC 25923 after 24 hrs by disk diffusion assay. The essentials:
as §1

The next experiment concerns Proteus mirabilis. Kind of experiment: Antimicrobial activity against Proteus mirabilis after 24 hrs by disk diffusion assay. The method, boiled down:
as §1

`COc1cc2c(c3oc(=O)ccc13)C=CC(C)(C)O2`: the “inhibition zone (IZ)” value in the experiment on Pseudomonas aeruginosa stood at 11 mm; in experiment [1], 7 mm; in the experiment on Escherichia coli, 7 mm; in the experiment with Enterobacter cloacae, 7 mm; with Klebsiella pneumoniae it was 7 mm; in the experiment with Staphylococcus aureus, 7 mm. Besides, in the experiment with Proteus mirabilis, the “inhibition zone (IZ)” value is 11 mm.

On to `COc1cc2c(c3oc(=O)ccc13)[C@H](O)[C@@H](Br)C(C)(C)O2` (racemic), for which the “inhibition zone (IZ)” value came to 11 mm in the experiment on Pseudomonas aeruginosa; 7 mm in experiment [1]; 7 mm in the experiment with Escherichia coli; 7 mm in the experiment on Enterobacter cloacae; 7 mm in the experiment with Klebsiella pneumoniae; 7 mm with Staphylococcus aureus. Moreover, the “inhibition zone (IZ)” value in the experiment on Proteus mirabilis amounted to 7 mm.

`O=c1ccc2c(O)cc(O)cc2o1`: the “inhibition zone (IZ)” value (in the experiment with Pseudomonas aeruginosa; in experiment [1]; with Escherichia coli; in the experiment on Enterobacter cloacae; in the experiment on Klebsiella pneumoniae; in the experiment on Staphylococcus aureus) was 7 mm each time. Besides, in the experiment on Proteus mirabilis, the “inhibition zone (IZ)” value is given as 7 mm.

As to `O=C(O)[C@H]1/C(=C/CO)O[C@@H]2CC(=O)N21` [CLAVULANIC ACID], the “inhibition zone (IZ)” value (in the experiment on Pseudomonas aeruginosa; in experiment [1]; in the experiment with Escherichia coli; in the experiment with Enterobacter cloacae; in the experiment with Klebsiella pneumoniae; in the experiment with Staphylococcus aureus) was over 16 mm throughout.

For the molecule `CC1(C)C=Cc2cc3ccc(=O)oc3cc2O1`, the outcome (with Pseudomonas aeruginosa; in experiment [1]; with Escherichia coli; with Enterobacter cloacae; in the experiment on Klebsiella pneumoniae; in the experiment on Staphylococcus aureus) was inactive. In addition, the result in the experiment on Proteus mirabilis was inactive.

Regarding `COc1cc2c(c3oc(=O)ccc13)C(OC(C)=O)CC(C)(C)O2` (racemic), the “inhibition zone (IZ)” value is reported as under 7 mm in the experiment on Pseudomonas aeruginosa; 11 mm in experiment [1]; under 7 mm in the experiment on Escherichia coli; under 7 mm in the experiment with Enterobacter cloacae; under 7 mm in the experiment with Klebsiella pneumoniae; 11 mm in the experiment with Staphylococcus aureus. Moreover, the “inhibition zone (IZ)” value with Proteus mirabilis turned out to be 7 mm.

Consider `COc1cc2c(c3oc(=O)ccc13)[C@H](O)[C@H](O)C(C)(C)O2` (racemic), for which the outcome (in the experiment on Pseudomonas aeruginosa; in experiment [1]; with Escherichia coli; with Enterobacter cloacae; in the experiment on Klebsiella pneumoniae; in the experiment with Staphylococcus aureus) was inactive. For the same molecule, in the experiment on Proteus mirabilis, the result was inactive.

`CC(=O)O[C@H]1c2c(ccc3ccc(=O)oc23)OC(C)(C)[C@H]1OC(C)=O`: the result (in the experiment with Pseudomonas aeruginosa; in experiment [1]; in the experiment on Escherichia coli; in the experiment on Enterobacter cloacae; with Klebsiella pneumoniae; in the experiment with Staphylococcus aureus) was inactive. Also, the outcome with Proteus mirabilis was inactive.

As to `CC1(C)CC(O)c2c(ccc3ccc(=O)oc23)O1` (stereo not drawn), the result (with Pseudomonas aeruginosa; in experiment [1]; with Escherichia coli; with Enterobacter cloacae; with Klebsiella pneumoniae; in the experiment on Staphylococcus aureus) was inactive. Besides, in the experiment on Proteus mirabilis, the outcome was inactive.

Turning to `COc1cc2c(c3oc(=O)ccc13)[C@H](OC(=O)c1ccccc1)[C@@H](Br)C(C)(C)O2` (racemic), the “inhibition zone (IZ)” value in the experiment on Pseudomonas aeruginosa is 11 mm; in experiment [1], 7 mm; in the experiment with Escherichia coli, 7 mm; in the experiment on Enterobacter cloacae, 7 mm; with Klebsiella pneumoniae it was 7 mm; with Staphylococcus aureus, 7 mm. Moreover, the “inhibition zone (IZ)” value in the experiment with Proteus mirabilis is given as 7 mm.

As to `CC1(C)C=Cc2c(cc(O)c3ccc(=O)oc23)O1`, the result (in the experiment with Pseudomonas aeruginosa; in experiment [1]; with Escherichia coli; with Enterobacter cloacae; in the experiment with Klebsiella pneumoniae; in the experiment with Staphylococcus aureus) was inactive. Moreover, in the experiment on Proteus mirabilis, the result was inactive.

Consider `COc1cc2c(c3oc(=O)ccc13)[C@H](OC(C)=O)[C@@H](Br)C(C)(C)O2` (racemic), for which the “inhibition zone (IZ)” value is listed as under 7 mm with Pseudomonas aeruginosa; 11 mm in experiment [1]; under 7 mm in the experiment on Escherichia coli; under 7 mm in the experiment on Enterobacter cloacae; under 7 mm in the experiment on Klebsiella pneumoniae; 7 mm with Staphylococcus aureus. Also, the “inhibition zone (IZ)” value with Proteus mirabilis amounted to 7 mm.

Take `CC1(C)S[C@@H]2[C@H](NC(=O)[C@H](N)c3ccc(O)cc3)C(=O)N2[C@H]1C(=O)O` [AMOXICILLIN]: the “inhibition zone (IZ)” value with Pseudomonas aeruginosa was over 16 mm; in experiment [1] it was over 16 mm; in the experiment on Escherichia coli, over 16 mm; in the experiment with Enterobacter cloacae it was over 16 mm; with Klebsiella pneumoniae, 11 mm; in the experiment on Staphylococcus aureus it was over 16 mm.

Take `CC1(C)C=Cc2c(c3c(c4ccc(=O)oc24)OC(C)(C)C=C3)O1` [DIPETALOLACTONE]: the “inhibition zone (IZ)” value worked out at 11 mm with Pseudomonas aeruginosa; 7 mm in experiment [1]; 7 mm with Escherichia coli; 7 mm in the experiment with Enterobacter cloacae; 7 mm with Klebsiella pneumoniae; 11 mm with Staphylococcus aureus. The “inhibition zone (IZ)” value with Proteus mirabilis came out at 7 mm.

In the case of `CC(=O)Oc1cc(OC(C)=O)c2ccc(=O)oc2c1`, the “inhibition zone (IZ)” value with Pseudomonas aeruginosa stood at 7 mm; in experiment [1] it was 11 mm; with Escherichia coli it was 7 mm; in the experiment with Enterobacter cloacae, 7 mm; in the experiment with Klebsiella pneumoniae, 7 mm; in the experiment on Staphylococcus aureus, 7 mm. For the same molecule, the “inhibition zone (IZ)” value in the experiment on Proteus mirabilis is 7 mm.

As for `CC(=O)Oc1cc2oc(=O)ccc2c2c1C=CC(C)(C)O2`, the “inhibition zone (IZ)” value (in the experiment with Pseudomonas aeruginosa; in experiment [1]; in the experiment with Escherichia coli; in the experiment with Enterobacter cloacae; in the experiment with Klebsiella pneumoniae; with Staphylococcus aureus) was 7 mm throughout. Moreover, the “inhibition zone (IZ)” value in the experiment with Proteus mirabilis turned out to be 7 mm.

For the molecule `CC1(C)Oc2ccc3ccc(=O)oc3c2[C@H](O)[C@@H]1O`, the result (in the experiment on Pseudomonas aeruginosa; in experiment [1]; in the experiment with Escherichia coli; in the experiment with Enterobacter cloacae; in the experiment on Klebsiella pneumoniae; in the experiment on Staphylococcus aureus) was inactive. The result with Proteus mirabilis was inactive.

With `COc1cc2oc(=O)ccc2c2c1C=CC(C)(C)O2` [ALLOXANTHOXYLETIN], the “inhibition zone (IZ)” value was 11 mm in the experiment on Pseudomonas aeruginosa; 7 mm in experiment [1]; 7 mm in the experiment with Escherichia coli; 7 mm in the experiment on Enterobacter cloacae; 7 mm in the experiment with Klebsiella pneumoniae; 7 mm in the experiment on Staphylococcus aureus. Also, the “inhibition zone (IZ)” value in the experiment on Proteus mirabilis is given as 7 mm.

Regarding `COc1cc2c(c3oc(=O)ccc13)[C@H](OC(C)=O)[C@H](OC(C)=O)C(C)(C)O2` (racemic), the outcome (in the experiment with Pseudomonas aeruginosa; in experiment [1]; in the experiment on Escherichia coli; with Enterobacter cloacae; with Klebsiella pneumoniae; in the experiment with Staphylococcus aureus) was inactive. Besides, the result in the experiment on Proteus mirabilis was inactive.

For `CC(=O)Oc1cc2c(c3oc(=O)ccc13)C=CC(C)(C)O2`, the “inhibition zone (IZ)” value (in the experiment on Pseudomonas aeruginosa; in experiment [1]; in the experiment on Escherichia coli; in the experiment on Enterobacter cloacae; in the experiment with Klebsiella pneumoniae; in the experiment with Staphylococcus aureus) was 7 mm throughout. Also, the “inhibition zone (IZ)” value in the experiment on Proteus mirabilis amounted to 7 mm.

With `COc1cc(OC)c2ccc(=O)oc2c1` [CITROPTEN], the “inhibition zone (IZ)” value in the experiment with Pseudomonas aeruginosa turned out to be 11 mm; in experiment [1] it was 11 mm; in the experiment on Escherichia coli, 7 mm; with Enterobacter cloacae it was 7 mm; with Klebsiella pneumoniae, 7 mm; in the experiment on Staphylococcus aureus, 7 mm. Also, the “inhibition zone (IZ)” value with Proteus mirabilis stood at 7 mm.

Turning to `CC1(C)Oc2ccc3ccc(=O)oc3c2[C@H](OC(=O)c2ccccc2)[C@H]1Br`, the “inhibition zone (IZ)” value (in the experiment with Pseudomonas aeruginosa; in experiment [1]; in the experiment with Escherichia coli; in the experiment on Enterobacter cloacae; in the experiment with Klebsiella pneumoniae; in the experiment with Staphylococcus aureus) was 7 mm throughout. In addition, the “inhibition zone (IZ)” value in the experiment with Proteus mirabilis stood at 7 mm.

Turning to `CCN[C@@H]1C[C@H](N)[C@@H](O[C@H]2OC(CN)=CC[C@H]2N)[C@H](O)[C@H]1O[C@H]1OC[C@](C)(O)[C@H](NC)[C@H]1O` [NETILMICIN], the “inhibition zone (IZ)” value was over 16 mm in the experiment on Pseudomonas aeruginosa; over 16 mm in experiment [1]; over 16 mm in the experiment with Escherichia coli; over 16 mm in the experiment with Enterobacter cloacae; 11 mm in the experiment on Klebsiella pneumoniae; over 16 mm with Staphylococcus aureus.
